According to ChEMBL document CHEMBL1759918, “2-Substituted 5,6-dimethyl-3-phenylsulfonyl-pyrazolo[1,5-a]pyrimidines: new series of highly potent and specific serotonin 5-HT6 receptor antagonists” (Eur J Med Chem, 2011):
The source made the active and inactive calls. No cut-off for these calls is given here.

What was measured:
[1] = target: T1, 5-hydroxytryptamine receptor 6 (Homo sapiens, UniProt P50406); assay: Antagonist activity at human recombinant 5HT6 receptor expressed in HEK293 cells assessed as inhibition of serotonin-induced cAMP production after 2 hrs; type: functional, cell-based
T1 sequence (P50406 whole entry): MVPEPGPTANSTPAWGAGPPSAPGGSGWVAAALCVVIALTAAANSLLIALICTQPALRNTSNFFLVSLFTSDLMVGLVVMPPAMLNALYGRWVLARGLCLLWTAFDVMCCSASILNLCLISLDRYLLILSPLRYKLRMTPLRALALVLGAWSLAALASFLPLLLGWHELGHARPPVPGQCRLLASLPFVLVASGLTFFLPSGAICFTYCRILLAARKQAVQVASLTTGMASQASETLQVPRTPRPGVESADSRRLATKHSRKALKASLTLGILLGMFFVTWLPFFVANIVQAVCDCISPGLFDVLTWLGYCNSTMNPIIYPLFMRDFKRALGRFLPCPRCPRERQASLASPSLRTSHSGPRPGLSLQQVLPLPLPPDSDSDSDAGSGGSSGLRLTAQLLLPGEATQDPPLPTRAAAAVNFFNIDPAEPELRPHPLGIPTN
Method in brief: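 Tetracycline-induced (1 ug/mL, day before) T-Rex HEK cells expressing 5-HT6R, EDTA-harvested, in HBSS/5 mM HEPES pH 7.4/0.05% BSA with IBMX; ~4000 cells/well. Compound premixed with serotonin (final 10 nM, 0.32% DMSO), 2 h; cAMP by LANCE kit. Duplicates; 4-parameter IC50; Ki = IC50/(1+[Ag]/EC50), serotonin EC50 measured on same plates.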

[2] = target: T1, 5-hydroxytryptamine receptor 6; assay: Displacement of [3H]lysergic acid diethylamide from human recombinant 5HT6 receptor
[3] = target: Histamine H3 receptor (Homo sapiens) (UniProt Q9Y5N1); assay: Binding affinity to Histaminergic H3 receptor at 10 uM by radioligand binding assay
Sequence of Histamine H3 receptor (Homo sapiens) (Q9Y5N1 whole entry): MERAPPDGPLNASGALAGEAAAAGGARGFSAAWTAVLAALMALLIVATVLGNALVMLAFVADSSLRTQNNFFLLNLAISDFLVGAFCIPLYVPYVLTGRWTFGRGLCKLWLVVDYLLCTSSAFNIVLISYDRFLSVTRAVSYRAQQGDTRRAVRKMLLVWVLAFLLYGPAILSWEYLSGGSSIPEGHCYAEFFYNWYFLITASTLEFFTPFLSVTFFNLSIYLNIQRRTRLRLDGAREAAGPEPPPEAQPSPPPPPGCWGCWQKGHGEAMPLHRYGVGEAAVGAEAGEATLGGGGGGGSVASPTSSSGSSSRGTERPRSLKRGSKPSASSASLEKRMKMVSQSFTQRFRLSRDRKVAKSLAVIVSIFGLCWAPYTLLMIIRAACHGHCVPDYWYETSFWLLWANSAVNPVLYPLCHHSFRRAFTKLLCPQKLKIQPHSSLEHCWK
Method in brief: (§1)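 Outsourced competitive radioligand displacement against target-specific labelled ligands, using the contractor's own protocol for each target. Single test concentration; duplicates, mean ± SD.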

[4] = target: D(4) dopamine receptor (Homo sapiens) (UniProt P21917); assay: Binding affinity to Dopaminergic D4.4 receptor at 10 uM by radioligand binding assay; method in brief: as §1
[5] = target: D(2) dopamine receptor (Homo sapiens) (UniProt P14416); assay: Binding affinity to Dopaminergic D2L receptor at 10 uM by radioligand binding assay; method in brief: as §1
Sequence of D(2) dopamine receptor (Homo sapiens) (P14416 whole entry): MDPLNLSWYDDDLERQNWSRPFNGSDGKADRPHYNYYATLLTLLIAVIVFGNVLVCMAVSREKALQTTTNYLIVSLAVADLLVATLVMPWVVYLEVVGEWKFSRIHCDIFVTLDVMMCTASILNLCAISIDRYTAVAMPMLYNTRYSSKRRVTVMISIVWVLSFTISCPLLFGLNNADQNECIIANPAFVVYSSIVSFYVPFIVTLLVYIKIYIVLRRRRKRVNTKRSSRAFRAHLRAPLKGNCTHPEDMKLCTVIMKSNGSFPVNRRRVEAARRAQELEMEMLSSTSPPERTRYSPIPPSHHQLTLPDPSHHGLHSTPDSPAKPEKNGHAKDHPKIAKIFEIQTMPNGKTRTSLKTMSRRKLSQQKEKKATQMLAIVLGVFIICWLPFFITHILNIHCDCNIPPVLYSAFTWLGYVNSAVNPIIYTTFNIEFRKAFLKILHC

[6] = target: Substance-P receptor (Homo sapiens) (UniProt P25103); assay: Binding affinity to tachykinin NK1 receptor at 10 uM by radioligand binding assay
Method in brief: (§2)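 Panel screen of 56 targets (GPCRs, ion channels, transporters) run by a contract lab under its own protocols; each target scored by competition of a single 10 µM compound concentration with its target-specific radioligand, given as percent displacement; duplicates, mean ± SD.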

[7] = target: Alpha-1A adrenergic receptor (Homo sapiens) (UniProt P35348); assay: Binding affinity to Adrenergic alpha1A receptor at 10 uM by radioligand binding assay; method in brief: as §1
Sequence of Alpha-1A adrenergic receptor (Homo sapiens) (P35348 whole entry): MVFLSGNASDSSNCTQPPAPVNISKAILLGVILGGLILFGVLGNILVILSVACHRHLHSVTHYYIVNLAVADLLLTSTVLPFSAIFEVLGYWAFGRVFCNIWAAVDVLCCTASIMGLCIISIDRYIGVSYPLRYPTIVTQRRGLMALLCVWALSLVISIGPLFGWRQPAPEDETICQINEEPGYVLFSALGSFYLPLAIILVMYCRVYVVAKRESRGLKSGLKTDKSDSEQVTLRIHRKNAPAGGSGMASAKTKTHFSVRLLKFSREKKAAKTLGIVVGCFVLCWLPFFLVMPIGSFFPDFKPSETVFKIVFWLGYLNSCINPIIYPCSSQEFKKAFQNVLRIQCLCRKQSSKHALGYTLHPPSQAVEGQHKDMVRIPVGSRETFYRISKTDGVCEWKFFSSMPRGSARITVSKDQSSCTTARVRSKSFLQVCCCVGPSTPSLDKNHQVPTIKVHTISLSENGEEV

[8] = target: Muscarinic acetylcholine receptor M3 (Homo sapiens) (UniProt P20309); assay: Binding affinity to Muscarinic M3 receptor at 10 uM by radioligand binding assay; method in brief: as §1
HEK293 = assay: Ratio of IC50 for human recombinant 5HT6 receptor expressed in human HEK293 cells to IC50 for human recombinant 5HT2B receptor expressed in human HEK293 cells; type: cell-based
Method in brief: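 5-HT6 arm: tetracycline-induced (1 ug/mL, day before) T-Rex 5-HT6R-HEK cells, ~4000 cells/well in HBSS/5 mM HEPES pH 7.4/0.05% BSA, 500 µM IBMX final; compound with 10 nM serotonin, 2 h; cAMP by LANCE TR-FRET. 5-HT2B arm: Fura-2-loaded 5-HT2BR-HEK cells in cuvette, 340/380 nm excitation, 510 nm emission, response to 5 µM α-methylserotonin. IC50 from 4-parameter fits, duplicates.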

[9] = target: D(2) dopamine receptor (Homo sapiens) (UniProt P14416); assay: Binding affinity to Dopaminergic D2S receptor at 10 uM by radioligand binding assay; method in brief: as §1
[10] = target: Sodium-dependent dopamine transporter (Homo sapiens) (UniProt Q01959); assay: Binding affinity to Dopamine transporter at 10 uM by radioligand binding assay; method in brief: as §1
[11] = target: Adenosine receptor A2a (Homo sapiens) (UniProt P29274); assay: Binding affinity to Adenosinergic A2A receptor at 10 uM by radioligand binding assay; method in brief: as §1
[12] = Binding affinity to GABAB receptor at 10 uM by radioligand binding assay; method in brief: as §1
[13] = target: Sodium-dependent serotonin transporter (Homo sapiens) (UniProt P31645); assay: Binding affinity to Serotonin transporter at 10 uM by radioligand binding assay; method in brief: as §2
[14] = target: Sigma non-opioid intracellular receptor 1 (Homo sapiens) (UniProt Q99720); assay: Binding affinity to sigma 1 receptor at 10 uM by radioligand binding assay; method in brief: as §2
Sequence of Sigma non-opioid intracellular receptor 1 (Homo sapiens) (Q99720 whole entry): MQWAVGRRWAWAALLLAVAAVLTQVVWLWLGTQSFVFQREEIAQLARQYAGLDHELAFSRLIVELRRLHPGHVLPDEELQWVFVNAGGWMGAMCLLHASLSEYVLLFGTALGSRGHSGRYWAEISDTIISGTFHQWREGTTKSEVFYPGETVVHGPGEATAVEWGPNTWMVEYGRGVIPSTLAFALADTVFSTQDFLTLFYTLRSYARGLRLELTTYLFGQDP

[15] = target: Neuropeptide Y receptor type 1 (Homo sapiens) (UniProt P25929); assay: Binding affinity to Neuropeptide Y Y1 receptor at 10 uM by radioligand binding assay; method in brief: as §1
[16] = Binding affinity to imidazoline I2 receptor at 10 uM by radioligand binding assay; method in brief: as §2
[17] = Binding affinity to GABAA receptor flunitrazepam binding site at 10 uM by radioligand binding assay; method in brief: as §1
[18] = Binding affinity to Dopaminergic D4.7 receptor at 10 uM by radioligand binding assay; method in brief: as §1
[19] = Binding affinity to Nicotinic receptor at 10 uM by radioligand binding assay; method in brief: as §1
[20] = target: Alpha-1B adrenergic receptor (Homo sapiens) (UniProt P35368); assay: Binding affinity to Adrenergic Alpha-1B receptor at 10 uM by radioligand binding assay; method in brief: as §1
Sequence of Alpha-1B adrenergic receptor (Homo sapiens) (P35368 whole entry): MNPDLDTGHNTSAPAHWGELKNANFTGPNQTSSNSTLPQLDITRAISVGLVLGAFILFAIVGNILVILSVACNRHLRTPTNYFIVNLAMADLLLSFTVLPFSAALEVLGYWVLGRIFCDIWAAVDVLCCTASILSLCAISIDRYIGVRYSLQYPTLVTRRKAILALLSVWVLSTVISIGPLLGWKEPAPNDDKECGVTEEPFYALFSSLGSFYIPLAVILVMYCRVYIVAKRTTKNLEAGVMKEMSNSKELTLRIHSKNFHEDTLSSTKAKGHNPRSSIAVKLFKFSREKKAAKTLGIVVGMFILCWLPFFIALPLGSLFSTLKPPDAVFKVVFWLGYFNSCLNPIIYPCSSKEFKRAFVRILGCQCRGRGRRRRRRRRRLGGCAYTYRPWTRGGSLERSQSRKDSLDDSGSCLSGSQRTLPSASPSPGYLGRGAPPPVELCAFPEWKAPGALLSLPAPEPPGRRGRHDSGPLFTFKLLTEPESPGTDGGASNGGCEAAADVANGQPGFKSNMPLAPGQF

[21] = target: Mitogen-activated protein kinase 8 (Homo sapiens) (UniProt P45983); assay: Binding affinity to MAPK8 at 10 uM by radioligand binding assay; method in brief: as §1
[22] = target: Death-associated protein kinase 2 (Homo sapiens) (UniProt Q9UIK4); assay: Binding affinity to DAPK2 at 10 uM by radioligand binding assay; method in brief: as §1
Sequence of Death-associated protein kinase 2 (Homo sapiens) (Q9UIK4 whole entry, looked up): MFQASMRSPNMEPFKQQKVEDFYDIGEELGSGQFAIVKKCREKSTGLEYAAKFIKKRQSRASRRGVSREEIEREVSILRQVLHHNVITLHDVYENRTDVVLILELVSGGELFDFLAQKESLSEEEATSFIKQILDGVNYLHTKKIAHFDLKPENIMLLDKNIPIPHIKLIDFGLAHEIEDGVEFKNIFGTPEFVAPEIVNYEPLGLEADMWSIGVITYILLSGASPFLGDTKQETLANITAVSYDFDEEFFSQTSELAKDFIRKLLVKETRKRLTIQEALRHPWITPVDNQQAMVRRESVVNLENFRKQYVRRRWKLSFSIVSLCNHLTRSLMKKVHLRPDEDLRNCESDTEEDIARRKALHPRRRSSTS

[23] = target: Cyclin-dependent kinase 5 (Homo sapiens) (UniProt Q00535); assay: Binding affinity to CDK5 at 10 uM by radioligand binding assay; method in brief: as §1
Sequence of Cyclin-dependent kinase 5 (Homo sapiens) (Q00535 whole entry, looked up): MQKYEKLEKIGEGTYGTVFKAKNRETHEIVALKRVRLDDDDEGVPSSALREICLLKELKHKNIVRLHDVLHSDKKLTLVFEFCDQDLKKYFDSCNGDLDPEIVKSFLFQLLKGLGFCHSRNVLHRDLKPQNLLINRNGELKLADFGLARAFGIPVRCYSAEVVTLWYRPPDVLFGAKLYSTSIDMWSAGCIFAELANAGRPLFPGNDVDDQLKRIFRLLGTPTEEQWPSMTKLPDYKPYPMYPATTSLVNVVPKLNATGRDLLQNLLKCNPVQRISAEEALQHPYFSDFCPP

[24] = target: 5-hydroxytryptamine receptor 3A (Homo sapiens) (UniProt P46098); assay: Binding affinity to 5HT3 receptor at 10 uM by radioligand binding assay; method in brief: as §1
[25] = target: Voltage-gated inwardly rectifying potassium channel KCNH2 (Homo sapiens, UniProt Q12809); assay: Antagonist activity at human ERG by patch clamp method; type: functional
[26] = Binding affinity to AMPA receptor at 10 uM by radioligand binding assay; method in brief: as §1
[27] = Binding affinity to Sodium channel at 10 uM by radioligand binding assay; method in brief: as §2
[28] = target: D(1A) dopamine receptor (Homo sapiens) (UniProt P21728); assay: Binding affinity to Dopaminergic D1 receptor at 10 uM by radioligand binding assay; method in brief: as §1
[29] = Binding affinity to Dopaminergic D4.2 receptor at 10 uM by radioligand binding assay; method in brief: as §1
Homo sapiens = species: Homo sapiens; assay: Ratio of Ki for human recombinant 5HT6 receptor to Ki for human recombinant 5HT2B receptor
[30] = target: Muscarinic acetylcholine receptor M1 (Homo sapiens) (UniProt P11229); assay: Binding affinity to Muscarinic M1 receptor at 10 uM by radioligand binding assay; method in brief: as §1
[31] = target: Neuropeptide Y receptor type 2 (Homo sapiens) (UniProt P49146); assay: Binding affinity to Neuropeptide Y Y2 receptor at 10 uM by radioligand binding assay; method in brief: as §1
Sequence of Neuropeptide Y receptor type 2 (Homo sapiens) (P49146 whole entry): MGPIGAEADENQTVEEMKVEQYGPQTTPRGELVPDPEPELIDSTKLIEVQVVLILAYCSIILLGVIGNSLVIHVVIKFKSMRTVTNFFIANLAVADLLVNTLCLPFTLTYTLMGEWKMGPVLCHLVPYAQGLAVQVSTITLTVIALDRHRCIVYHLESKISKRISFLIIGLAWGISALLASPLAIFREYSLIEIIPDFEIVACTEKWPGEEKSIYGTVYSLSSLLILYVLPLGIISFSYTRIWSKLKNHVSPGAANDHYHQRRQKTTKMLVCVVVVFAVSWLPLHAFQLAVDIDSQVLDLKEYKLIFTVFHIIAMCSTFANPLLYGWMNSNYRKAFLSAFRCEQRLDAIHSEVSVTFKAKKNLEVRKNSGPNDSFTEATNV

[32] = Binding affinity to NMDA receptor glycine binding site at 10 uM by radioligand binding assay; method in brief: as §1
[33] = target: 5-hydroxytryptamine receptor 1B (Homo sapiens) (UniProt P28222); assay: Binding affinity to 5HT1B receptor at 10 uM by radioligand binding assay; method in brief: as §1
Sequence of 5-hydroxytryptamine receptor 1B (Homo sapiens) (P28222 whole entry): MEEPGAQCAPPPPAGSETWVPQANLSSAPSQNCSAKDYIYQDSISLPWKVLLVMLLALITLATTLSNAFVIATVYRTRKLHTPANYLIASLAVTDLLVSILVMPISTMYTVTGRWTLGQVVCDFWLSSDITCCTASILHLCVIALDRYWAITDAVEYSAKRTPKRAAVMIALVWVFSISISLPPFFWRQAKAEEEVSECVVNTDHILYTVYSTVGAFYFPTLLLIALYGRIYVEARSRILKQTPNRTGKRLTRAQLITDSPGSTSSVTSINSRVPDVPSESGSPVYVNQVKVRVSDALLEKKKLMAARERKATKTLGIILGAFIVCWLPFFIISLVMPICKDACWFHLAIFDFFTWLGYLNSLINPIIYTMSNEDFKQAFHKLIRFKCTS

[34] = target: D(3) dopamine receptor (Homo sapiens) (UniProt P35462); assay: Binding affinity to Dopaminergic D3 receptor at 10 uM by radioligand binding assay; method in brief: as §1
[35] = target: Alpha-1D adrenergic receptor (Homo sapiens) (UniProt P25100); assay: Binding affinity to Adrenergic Alpha-1D receptor at 10 uM by radioligand binding assay; method in brief: as §1
[36] = Binding affinity to Kainate receptor at 10 uM by radioligand binding assay; method in brief: as §1
[37] = Binding affinity to L-type calcium channel bezothiazepine binding site at 10 uM by radioligand binding assay; method in brief: as §1
[38] = target: Histamine H2 receptor (Homo sapiens) (UniProt P25021); assay: Binding affinity to Histaminergic H2 receptor at 10 uM by radioligand binding assay; method in brief: as §1
Sequence of Histamine H2 receptor (Homo sapiens) (P25021 whole entry): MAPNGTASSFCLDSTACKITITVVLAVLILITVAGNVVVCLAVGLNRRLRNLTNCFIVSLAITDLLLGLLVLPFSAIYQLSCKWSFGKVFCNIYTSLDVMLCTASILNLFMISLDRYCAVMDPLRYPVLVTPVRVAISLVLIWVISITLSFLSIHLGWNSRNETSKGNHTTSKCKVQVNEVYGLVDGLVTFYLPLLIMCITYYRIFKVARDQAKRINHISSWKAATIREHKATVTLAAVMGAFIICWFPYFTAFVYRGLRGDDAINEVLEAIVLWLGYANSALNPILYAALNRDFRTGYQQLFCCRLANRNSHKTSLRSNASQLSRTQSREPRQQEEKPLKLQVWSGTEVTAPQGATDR

[39] = Binding affinity to GABAA receptor Ro-15-1788 binding site at 10 uM by radioligand binding assay; method in brief: as §1
[40] = target: Alpha-2A adrenergic receptor (Homo sapiens) (UniProt P08913); assay: Binding affinity to Adrenergic alpha2A receptor at 10 uM by radioligand binding assay; method in brief: as §1
Sequence of Alpha-2A adrenergic receptor (Homo sapiens) (P08913 whole entry): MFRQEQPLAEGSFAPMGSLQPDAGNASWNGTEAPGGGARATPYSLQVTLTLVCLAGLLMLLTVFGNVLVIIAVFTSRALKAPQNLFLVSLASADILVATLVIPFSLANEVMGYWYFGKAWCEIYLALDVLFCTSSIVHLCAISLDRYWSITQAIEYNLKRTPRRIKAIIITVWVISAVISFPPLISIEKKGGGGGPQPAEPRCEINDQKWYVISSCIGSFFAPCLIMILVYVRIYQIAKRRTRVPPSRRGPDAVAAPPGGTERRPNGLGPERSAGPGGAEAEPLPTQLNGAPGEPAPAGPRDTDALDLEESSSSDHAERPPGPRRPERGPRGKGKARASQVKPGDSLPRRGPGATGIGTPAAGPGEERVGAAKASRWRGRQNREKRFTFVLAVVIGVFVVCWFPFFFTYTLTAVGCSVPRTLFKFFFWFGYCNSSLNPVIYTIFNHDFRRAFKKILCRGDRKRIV

[41] = Binding affinity to NMDA receptor phencyclidine binding site at 10 uM by radioligand binding assay; method in brief: as §1
[42] = Binding affinity to N-type calcium channel at 10 uM by radioligand binding assay; method in brief: as §1
[43] = Binding affinity to Potassium channel at 10 uM by radioligand binding assay; method in brief: as §2
[44] = target: Histamine H1 receptor (Homo sapiens) (UniProt P35367); assay: Binding affinity to Histaminergic H1 receptor at 10 uM by radioligand binding assay; method in brief: as §1
[45] = Binding affinity to GABA transporter at 10 uM by radioligand binding assay; method in brief: as §1
[46] = Binding affinity to sigma2 receptor at 10 uM by radioligand binding assay; method in brief: as §2
[47] = target: Death-associated protein kinase 3 (Homo sapiens) (UniProt O43293); assay: Binding affinity to DAPK3 at 10 uM by radioligand binding assay; method in brief: as §1
[48] = target: Death-associated protein kinase 1 (Homo sapiens) (UniProt P53355); assay: Binding affinity to DAPK1 at 10 uM by radioligand binding assay; method in brief: as §1
[49] = target: 5-hydroxytryptamine receptor 1A (Homo sapiens) (UniProt P08908); assay: Binding affinity to 5HT1A receptor at 10 uM by radioligand binding assay; method in brief: as §1
[50] = target: Sodium- and chloride-dependent glycine transporter 2 (Homo sapiens) (UniProt Q9Y345); assay: Binding affinity to Glycine transporter at 10 uM by radioligand binding assay; method in brief: as §1
[51] = target: Adenosine receptor A1 (Homo sapiens) (UniProt P30542); assay: Binding affinity to Adenosinergic A1 receptor at 10 uM by radioligand binding assay; method in brief: as §1
[52] = target: Muscarinic acetylcholine receptor M2 (Homo sapiens) (UniProt P08172); assay: Binding affinity to Muscarinic M2 receptor at 10 uM by radioligand binding assay; method in brief: as §1
[53] = target: Sodium-dependent noradrenaline transporter (Homo sapiens) (UniProt P23975); assay: Binding affinity to norepinephrine transporter at 10 uM by radioligand binding assay; method in brief: as §2
[54] = Binding affinity to L-type calcium channel dihydropyridine binding site at 10 uM by radioligand binding assay; method in brief: as §1
[55] = target: 5-hydroxytryptamine receptor 2C (Homo sapiens) (UniProt P28335); assay: Binding affinity to 5HT2C receptor at 10 uM by radioligand binding assay; method in brief: as §1
[56] = target: Mitogen-activated protein kinase 10 (Homo sapiens) (UniProt P53779); assay: Binding affinity to MAPK10 at 10 uM by radioligand binding assay; method in brief: as §1

## Cc1cc(C)n2nc(N(C)CCN(C)C)c(S(=O)(=O)c3ccccc3)c2n1
[1]
  Ki: 489 nM

## Cc1cc(C)n2nc(C)c(S(=O)(=O)c3ccccc3)c2n1
[1]
  Ki: 88.8 nM

## Cc1cc(C)n2nc(N3CCNCC3)c(S(=O)(=O)c3ccccc3)c2n1
[1]
  Ki: 1380 nM

## Cc1cc(C)n2nc(NCCCN(C)C)c(S(=O)(=O)c3ccccc3)c2n1
[1]
  Ki: 764 nM

## CSc1nn2c(C)cc(C)nc2c1S(=O)(=O)c1ccccc1
[2]
  Ki: 2 nM

## Cc1cc(C)n2nc(OCCO)c(S(=O)(=O)c3ccccc3)c2n1
[2]
  Ki: 22.2 nM
[1]
  Ki: 283 nM

## Cc1cc(C)n2nc(N(C)C)c(S(=O)(=O)c3ccccc3)c2n1
[1]
  Ki: 14.5 nM

## Cc1cc(C)n2nc(OCCN(C)C)c(S(=O)(=O)c3ccccc3)c2n1
[1]
  Ki: 2200 nM

## CCSc1nn2c(C)cc(C)nc2c1S(=O)(=O)c1ccccc1
[1]
  Ki: 1.91 nM

## CNc1nn2c(C)cc(C)nc2c1S(=O)(=O)c1ccccc1
[3]
  Activity: inactive
[4]
  Activity: inactive
[5]
  Activity: inactive
[6]
  Activity: inactive
[7]
  Activity: inactive
[8]
  Activity: inactive
HEK293
  Ratio: 1000
[2]
  Ki: 0.2 nM
[9]
  Activity: inactive
[10]
  Activity: inactive
[11]
  Activity: inactive
[12]
  Activity: inactive
[13]
  Activity: inactive
[14]
  Activity: inactive
[15]
  Activity: inactive
[16]
  Activity: inactive
[17]
  Activity: inactive
[18]
  Activity: inactive
[19]
  Activity: inactive
[20]
  Activity: inactive
[21]
  Activity: inactive
[22]
  Activity: inactive
[23]
  Activity: inactive
[24]
  Activity: inactive
[25]
  IC50: > 30000 nM
[26]
  Activity: inactive
[27]
  Activity: inactive
[28]
  Activity: inactive
[29]
  Activity: inactive
Homo sapiens
  Ratio: 5000
[30]
  Activity: inactive
[31]
  Activity: inactive
[32]
  Activity: inactive
[33]
  Activity: inactive
[34]
  Activity: inactive
[35]
  Activity: inactive
[36]
  Activity: inactive
[37]
  Activity: inactive
[38]
  Activity: inactive
[39]
  Activity: inactive
[40]
  Activity: inactive
[41]
  Activity: inactive
[42]
  Activity: inactive
[43]
  Activity: inactive
[44]
  Activity: inactive
[45]
  Activity: inactive
[46]
  Activity: inactive
[47]
  Activity: inactive
[48]
  Activity: inactive
[49]
  Activity: inactive
[50]
  Activity: inactive
[51]
  Activity: inactive
[52]
  Activity: inactive
[53]
  Activity: inactive
[54]
  Activity: inactive
[55]
  Activity: inactive
[56]
  Activity: inactive

## Cc1cc(C)n2ncc(S(=O)(=O)c3ccccc3)c2n1
[1]
  Ki: 561 nM

## Cc1cc(C)n2nc(NCCN(C)C)c(S(=O)(=O)c3ccccc3)c2n1
[1]
  Ki: 2600 nM

## Cc1cc(C)n2nc([S+](C)[O-])c(S(=O)(=O)c3ccccc3)c2n1 (stereo not given)
[1]
  Ki: 2960 nM
